Test results published in ChEMBL document CHEMBL1156144, “Biaryl ethers as novel non-nucleoside reverse transcriptase inhibitors with improved potency against key mutant viruses” (J Med Chem, 2009).

Assays:
[1] = molecular target: Human immunodeficiency virus type 1 reverse transcriptase (Human immunodeficiency virus 1, UniProt Q72547, K103N); assay: Inhibition of RNA-dependent DNA polymerase activity of recombinant HIV reverse transcriptase K103N mutant assessed as BrdU incorporation by standard ECL assay
[2] = molecular target: Cytochrome P450 2D6 (Homo sapiens, UniProt P10635); assay: Inhibition of CYP2D6; assay type: ADME
Chain of Cytochrome P450 2D6 (P10635 whole entry): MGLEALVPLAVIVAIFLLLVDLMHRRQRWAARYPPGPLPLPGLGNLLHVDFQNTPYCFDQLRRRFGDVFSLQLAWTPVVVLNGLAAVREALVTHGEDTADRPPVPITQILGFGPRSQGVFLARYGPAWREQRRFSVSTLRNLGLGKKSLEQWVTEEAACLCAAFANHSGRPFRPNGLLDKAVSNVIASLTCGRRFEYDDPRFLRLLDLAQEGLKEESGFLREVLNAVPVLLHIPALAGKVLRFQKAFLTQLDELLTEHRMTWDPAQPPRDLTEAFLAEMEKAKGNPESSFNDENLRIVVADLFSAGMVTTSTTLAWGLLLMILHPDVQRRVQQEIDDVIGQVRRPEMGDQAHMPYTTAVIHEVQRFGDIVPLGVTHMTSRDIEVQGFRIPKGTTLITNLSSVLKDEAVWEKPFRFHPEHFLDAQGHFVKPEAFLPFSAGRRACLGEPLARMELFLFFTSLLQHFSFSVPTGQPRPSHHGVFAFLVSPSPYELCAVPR

[3] = system: Rattus norvegicus; assay: AUC in Sprague-Dawley rat at 10 mg/kg, po; assay type: ADME, organism-based, Plasma; set-up: dose 10 mg/kg, route oral; settings: in vivo
[4] = system: Human immunodeficiency virus; assay: Antiviral activity against HIV with reverse transcriptase MDRC4 mutant assessed as inhibition of viral replication; assay type: functional, organism-based; settings: Human immunodeficiency virus 1
[5] = Clearance in rhesus monkey at 1 mg/kg, iv; assay type: ADME, organism-based, Macaca mulatta; set-up: dose 1 mg/kg, route intravenous; settings: in vivo
[6] = system: Human immunodeficiency virus; assay: Antiviral activity against HIV with reverse transcriptase K103N/Y181C double mutant infected in human MT2 cells assessed as inhibition of viral replication measuring p24 level after 3 days in presence of 10% fetal bovine serum; assay type: functional; settings: Human immunodeficiency virus 1, MT2, Serum, 72 h; read-out: CIC95
Outline: (§1)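 Multiple-cycle replication (Spread) assay in MT2 cells with H9IIIB-background mutant virus. Cells were infected overnight at moi ≈ 0.01 without compound, washed, then cultured 3 days across a range of compound concentrations in medium with 10% FBS. p24 was measured in supernatants. CIC95 is the lowest concentration inhibiting replication by ≥95%, reported as the geometric mean of ≥2 determinations.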

[7] = system: Human immunodeficiency virus; assay: Antiviral activity against HIV with reverse transcriptase K101E/Y181C/G190A mutant assessed as inhibition of viral replication; assay type: functional, organism-based; settings: Human immunodeficiency virus 1
[8] = system: Human immunodeficiency virus; assay: Antiviral activity against HIV with reverse transcriptase K101E/G190A double mutant assessed as inhibition of viral replication; assay type: functional, organism-based; settings: Human immunodeficiency virus 1
[9] = system: Human immunodeficiency virus; assay: Antiviral activity against HIV with reverse transcriptase V106A/G190A/F227L mutant assessed as inhibition of viral replication; assay type: functional, organism-based; settings: Human immunodeficiency virus 1
[10] = system: Human immunodeficiency virus; assay: Antiviral activity against HIV with reverse transcriptase CNDO mutant assessed as inhibition of viral replication; assay type: functional, organism-based; settings: Human immunodeficiency virus 1
[11] = Half life in Sprague-Dawley rat at 2 mg/kg, iv; assay type: ADME, organism-based; set-up: dose 2 mg/kg, route intravenous; settings: in vivo
[12] = molecular target: Cytochrome P450 3A4 (Homo sapiens, UniProt P08684); assay: Inhibition of CYP3A4; assay type: ADME
Chain of Cytochrome P450 3A4 (P08684 whole entry): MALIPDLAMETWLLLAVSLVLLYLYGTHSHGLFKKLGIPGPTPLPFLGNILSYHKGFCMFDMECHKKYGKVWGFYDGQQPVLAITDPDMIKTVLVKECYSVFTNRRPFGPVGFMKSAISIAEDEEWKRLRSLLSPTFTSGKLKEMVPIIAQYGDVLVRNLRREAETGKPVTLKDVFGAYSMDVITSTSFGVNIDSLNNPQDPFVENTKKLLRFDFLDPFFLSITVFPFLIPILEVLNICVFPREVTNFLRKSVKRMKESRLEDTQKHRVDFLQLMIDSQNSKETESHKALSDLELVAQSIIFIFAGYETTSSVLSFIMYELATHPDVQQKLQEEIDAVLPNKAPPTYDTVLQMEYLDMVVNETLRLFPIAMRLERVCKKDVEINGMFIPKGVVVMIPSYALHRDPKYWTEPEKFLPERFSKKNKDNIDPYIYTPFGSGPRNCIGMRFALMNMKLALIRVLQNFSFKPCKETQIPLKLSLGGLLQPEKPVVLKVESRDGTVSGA

[13] = Half life in Beagle dog at 0.5 mg/kg, iv; assay type: ADME, organism-based, Canis lupus familiaris; set-up: dose 0.5 mg/kg, route intravenous; settings: in vivo
[14] = Volume of distribution in Beagle dog at 0.5 mg/kg, iv; assay type: ADME, organism-based, Canis lupus familiaris; set-up: dose 0.5 mg/kg, route intravenous; settings: in vivo
[15] = Inhibition of RNA-dependent DNA polymerase activity of wild type HIV reverse transcriptase assessed as BrdU incorporation by standard ECL assay; set-up: species or system Human immunodeficiency virus
Outline: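 Purified recombinant wild-type RT polymerase activity was measured using a 500-nt heteropolymeric RNA template and a biotinylated DNA primer. BrdU incorporation was detected with a ruthenylated anti-BrdU antibody by electrochemiluminescence. Ki is the geometric mean of at least two determinations, each within 25% of the mean.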

[16] = system: Rhesus monkey; assay: AUC in rhesus monkey at 5 mg/kg, po; assay type: ADME, organism-based, Macaca mulatta, Plasma; set-up: dose 5 mg/kg, route oral; settings: in vivo
[17] = system: Human immunodeficiency virus; assay: Antiviral activity against HIV with reverse transcriptase K103N mutant assessed as inhibition of viral replication; assay type: functional, organism-based; settings: Human immunodeficiency virus 1
[18] = Clearance in Beagle dog at 0.5 mg/kg, iv; assay type: ADME, organism-based, Canis lupus familiaris; set-up: dose 0.5 mg/kg, route intravenous; settings: in vivo
[19] = system: Human immunodeficiency virus; assay: Antiviral activity against HIV with reverse transcriptase K103N/Y181C double mutant assessed as inhibition of viral replication; assay type: functional, organism-based; settings: Human immunodeficiency virus 1
[20] = Volume of distribution in rhesus monkey at 1 mg/kg, iv; assay type: ADME, organism-based, Macaca mulatta; set-up: dose 1 mg/kg, route intravenous; settings: in vivo
[21] = system: Human immunodeficiency virus; assay: Antiviral activity against HIV with reverse transcriptase G190S mutant assessed as inhibition of viral replication; assay type: functional, organism-based; settings: Human immunodeficiency virus 1
[22] = Half life in rhesus monkey at 1 mg/kg, iv; assay type: ADME, organism-based, Macaca mulatta; set-up: dose 1 mg/kg, route intravenous; settings: in vivo
[23] = system: Canis familiaris; assay: AUC in Beagle dog at 1 mg/kg, po; assay type: ADME, organism-based, Canis lupus familiaris, Plasma; set-up: dose 1 mg/kg, route oral; settings: in vivo
[24] = Clearance in Sprague-Dawley rat at 2 mg/kg, iv; assay type: ADME, organism-based; set-up: dose 2 mg/kg, route intravenous; settings: in vivo
[25] = system: Human immunodeficiency virus; assay: Antiviral activity against HIV with reverse transcriptase L100I mutant assessed as inhibition of viral replication; assay type: functional, organism-based; settings: Human immunodeficiency virus 1
[26] = system: Human immunodeficiency virus; assay: Antiviral activity against HIV with reverse transcriptase K103N/G190A double mutant assessed as inhibition of viral replication; assay type: functional, organism-based; settings: Human immunodeficiency virus 1
[27] = system: Human immunodeficiency virus; assay: Antiviral activity against wild type HIV H9-3B infected in human MT2 cells assessed as inhibition of viral replication measuring p24 level after 3 days in presence of 10% fetal bovine serum; assay type: functional; settings: Human immunodeficiency virus 1, MT2, Serum; read-out: CIC95
Outline: (§2)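 Multiple-cycle spread assay in MT2 cells with wild-type H9IIIB virus. Cells were infected overnight at moi ≈ 0.01 without compound, washed, then cultured 3 days across varying compound concentrations in RPMI 1640 with 10% FBS or 50% NHS. p24 was measured in supernatants. CIC95 is the lowest concentration inhibiting replication ≥95%, as the geometric mean of ≥2 determinations.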

[28] = system: Human immunodeficiency virus; assay: Antiviral activity against HIV with reverse transcriptase Y181C mutant infected in human MT2 cells assessed as inhibition of viral replication measuring p24 level after 3 days in presence of 10% fetal bovine serum; assay type: functional; settings: Human immunodeficiency virus 1, MT2, Serum, 72 h; read-out: CIC95; outline: as §1
[29] = system: Human immunodeficiency virus; assay: Antiviral activity against HIV with reverse transcriptase K103N/Y181C/G190A mutant assessed as inhibition of viral replication; assay type: functional, organism-based; settings: Human immunodeficiency virus 1
[30] = system: Human immunodeficiency virus; assay: Antiviral activity against HIV with reverse transcriptase G190A mutant assessed as inhibition of viral replication; assay type: functional, organism-based; settings: Human immunodeficiency virus 1
[31] = Plasma concentration in rat at 100 mg/kg, po after 24 hrs; assay type: ADME, organism-based; set-up: dose 100 mg/kg, route oral
[32] = system: Canis familiaris; assay: Cardiotoxicity in conscious cardiovascular dog assessed as mean arterial pressure at 10 mg/kg, iv; assay type: toxicity, organism-based, Canis lupus familiaris, Heart; set-up: dose 10 mg/kg, route intravenous; settings: in vivo
[33] = system: Human immunodeficiency virus; assay: Antiviral activity against HIV with reverse transcriptase Y181C mutant assessed as inhibition of viral replication; assay type: functional, organism-based; settings: Human immunodeficiency virus 1
[34] = system: Human immunodeficiency virus; assay: Antiviral activity against HIV with reverse transcriptase Y188L mutant assessed as inhibition of viral replication; assay type: functional, organism-based; settings: Human immunodeficiency virus 1
[35] = Oral bioavailability in rhesus monkey at 5 mg/kg; settings: in vivo
[36] = system: Human immunodeficiency virus; assay: Antiviral activity against HIV with reverse transcriptase L100I/K103N double mutant assessed as inhibition of viral replication; assay type: functional, organism-based; settings: Human immunodeficiency virus 1
[37] = Volume of distribution in Sprague-Dawley rat at 2 mg/kg, iv; assay type: ADME, organism-based; set-up: dose 2 mg/kg, route intravenous; settings: in vivo
[38] = system: Rattus norvegicus; assay: AUC in Sprague-Dawley rat at 2 mg/kg, iv; assay type: ADME, organism-based, Plasma; set-up: dose 2 mg/kg, route intravenous; settings: in vivo
[39] = system: Human immunodeficiency virus; assay: Antiviral activity against HIV with reverse transcriptase Y181C/G190A double mutant assessed as inhibition of viral replication; assay type: functional, organism-based; settings: Human immunodeficiency virus 1
[40] = system: Canis familiaris; assay: Cardiotoxicity in conscious cardiovascular dog assessed as heart rate at 10 mg/kg, iv; assay type: toxicity, organism-based, Canis lupus familiaris; set-up: dose 10 mg/kg, route intravenous; settings: in vivo
[41] = Oral bioavailability in Beagle dog at 1 mg/kg; assay type: ADME, organism-based, Canis lupus familiaris; settings: in vivo
[42] = system: Human immunodeficiency virus; assay: Antiviral activity against wild type HIV H9-3B infected in human MT2 cells assessed as inhibition of viral replication measuring p24 level after 3 days in presence of 50% normal human serum; assay type: functional; settings: Human immunodeficiency virus 1, H9-3B, 72 h, read-out: CIC95; outline: as §2
[43] = system: Human immunodeficiency virus; assay: Antiviral activity against HIV with reverse transcriptase K103N/P225H double mutant assessed as inhibition of viral replication; assay type: functional, organism-based; settings: Human immunodeficiency virus 1
[44] = system: Human immunodeficiency virus; assay: Antiviral activity against HIV with reverse transcriptase K103N mutant infected in human MT2 cells assessed as inhibition of viral replication measuring p24 level after 3 days in presence of 10% fetal bovine serum; assay type: functional; settings: Human immunodeficiency virus 1, MT2, Serum, 72 h; read-out: CIC95; outline: as §1
[45] = Oral bioavailability in Sprague-Dawley rat at 10 mg/kg; assay type: ADME, organism-based; settings: in vivo
[46] = system: Canis familiaris; assay: Cardiotoxicity in conscious cardiovascular dog assessed as electrocardiogram at 10 mg/kg, iv; assay type: toxicity, organism-based, Canis lupus familiaris, Heart; set-up: dose 10 mg/kg, route intravenous; settings: in vivo

Q: For `N#Cc1cc(Cl)cc(Oc2cc(OCc3n[nH]c4nc(N)ccc34)cc(F)c2Cl)c1`, which Ki [1] is on record?
A: Its Ki is 0.4 nM.

Q: What about the IC50 [2] of the same compound?
A: The IC50 was 47400 nM.

Q: And the AUC [3]?
A: The AUC was 18 µM.

Q: And the IC50 [4]?
A: The IC50 was 6.4 nM.

Q: What about the clearance [5] of the same compound?
A: Its clearance is 15 mL/min/kg.

Q: And the IC95 [6]?
A: Its IC95 is 62 nM.

Q: What about the IC50 [7] of the same compound?
A: Its IC50 is 19.2 nM.

Q: What about the IC50 [8] of the same compound?
A: Its IC50 is 3.4 nM.

Q: What about the IC50 [9] of the same compound?
A: The IC50 was > 1000 nM.

Q: What about the IC50 [10] of the same compound?
A: Its IC50 is 1.1 nM.

Q: And the half-life [11]?
A: Its half-life is 4.6 h.

Q: What about the IC50 [12] of the same compound?
A: Its IC50 is 4400 nM.

Q: And the half-life [13]?
A: Its half-life is 7 h.

Q: And the Vd [14]?
A: Its Vd is 2.3 L/kg.

Q: And the Ki [15]?
A: Its Ki is 0.1 nM.

Q: What about the AUC [16] of the same compound?
A: Its AUC is 1.7 µM.

Q: And the IC50 [17]?
A: Its IC50 is 3.3 nM.

Q: What about the clearance [18] of the same compound?
A: Its clearance is 4 mL/min/kg.

Q: What about the IC50 [19] of the same compound?
A: Its IC50 is 184 nM.

Q: What about the Vd [20] of the same compound?
A: The Vd was 3.6 L/kg.

Q: And the IC50 [21]?
A: The IC50 was 37.3 nM.

Q: What about the half-life [22] of the same compound?
A: Its half-life is 4.2 h.

Q: What about the AUC [23] of the same compound?
A: The AUC was 6 µM.

Q: What about the clearance [24] of the same compound?
A: The clearance was 10 mL/min/kg.

Q: And the IC50 [25]?
A: Its IC50 is 0.6 nM.

Q: And the IC50 [26]?
A: The IC50 was 9.6 nM.

Q: And the IC95 [27]?
A: Its IC95 is 8 nM.

Q: What about the IC95 [28] of the same compound?
A: The IC95 was 14 nM.

Q: And the IC50 [29]?
A: Its IC50 is 84.3 nM.

Q: And the IC50 [30]?
A: Its IC50 is 2 nM.

Q: What about the AUC at 24 h [31] of the same compound?
A: Its AUC at 24 h is 180 µM·h.

Q: What about the Activity [32] of the same compound?
A: The Activity was “Non-toxic”.

Q: And the IC50 [33]?
A: Its IC50 is 2.2 nM.

Q: What about the IC50 [34] of the same compound?
A: Its IC50 is 326 nM.

Q: And the bioavailability [35]?
A: Its bioavailability is 13%.

Q: What about the IC50 [36] of the same compound?
A: Its IC50 is 112 nM.

Q: What about the Vd [37] of the same compound?
A: The Vd was 3.5 L/kg.

Q: And the AUC [38]?
A: Its AUC is 7.4 µM.

Q: And the IC50 [39]?
A: The IC50 was 4.3 nM.

Q: And the Activity [40]?
A: Its Activity is “Non-toxic”.

Q: What about the bioavailability [41] of the same compound?
A: Its bioavailability is 63%.

Q: And the IC95 [42]?
A: Its IC95 is 69 nM.

Q: And the IC50 [43]?
A: Its IC50 is 3.3 nM.

Q: And the IC95 [44]?
A: Its IC95 is 18 nM.

Q: And the bioavailability [45]?
A: The bioavailability was 49%.

Q: And the Activity [46]?
A: Its Activity is “Non-toxic”.
